For assay [1], the system named is Mus musculus. The experiment in a line: Ex vivo inhibition of the accumulation of (-)-[3H]Norepinephrine in slices from the middle part of the mouse brain. (i.p.). The note with it: ip. The assay is classed as functional. A digest of the protocol: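 Compound given i.p.; mice killed 60 min later. Brain slices (about 1 mm) preincubated 5 min at 37 °C in Krebs-Henseleit buffer with 1 × 10^-4 M pargyline, glucose, ascorbate and EDTA under 6.5% CO2/O2. Then 5 min with 1 × 10^-7 M [3H]NE plus 1 × 10^-7 M [14C]-5-HT, counted by double labelling. Active uptake is the cocaine-sensitive (5 × 10^-4 M) part. 3–4 doses, 4 mice/dose; ED50 from semilog plots.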

The species entered for assay [2] is Mus musculus. The assay is described as follows: In vitro inhibition of the accumulation of (-)-[3H]Norepinephrine in slices from the middle part of the mouse brain. The assay is classed as functional.
Assay [3] in a line: Selectivity expressed as ratio between NE and 5-HT uptake inhibition in mouse brain slices. Format: functional.
The species entered for another assay is Rattus norvegicus. The assay is described as follows: In vitro inhibition of the accumulation of (-)-[3H]Norepinephrine in synaptosomes from the rat brain cortex. The assay is classed as functional.
Assay [4] in a line: Selectivity expressed as ratio between NE and 5-HT uptake inhibition in rat synaptosomes. The assay is classed as functional, subcellular. The note with it: Brain.

Turning to `CNCC/C=C(\c1ccc(Br)cc1)c1cccnc1`, it took a dose of 98 µmol/kg to reach the 50% effect level in the assay with Mus musculus [1] (ED50). Also, the IC50 in the assay filed under Mus musculus [2] was found to be 250 nM; in the assay listed under Rattus norvegicus, 1000 nM. Moreover, the Ratio in assay [3] amounted to 2.1; in assay [4], 0.71.
In the assay on Mus musculus [1], `CN(C)C/C=C(/c1ccc(Br)cc1)c1cccnc1` [ZIMELDINE] gave an ED50 greater than 98 µmol/kg. Moreover, in the assay filed under Rattus norvegicus, the IC50 amounted to 3200 nM. Further, the Ratio in assay [4] amounted to 32.
The compound `CNCC/C=C(/c1ccc(Br)cc1)c1cccnc1` returned an ED50 in the assay with Mus musculus [1] greater than 98 µmol/kg. Further, the IC50 in the assay listed under Mus musculus [2] was greater than 25000 nM; in the assay filed under Rattus norvegicus, 6600 nM. Moreover, the Ratio was greater than 50 in assay [3] and 28 in assay [4].
As for `CN(C)CC/C=C(\c1ccc(Br)cc1)c1cccnc1`, the 50% effect level with Mus musculus [1] (ED50) was put at a dose of 95 µmol/kg. Further, the IC50 in the assay listed under Mus musculus [2] was found to be 7800 nM; in the assay listed under Rattus norvegicus, 1400 nM. Further, the Ratio in assay [3] was found to be 1.1; in assay [4], 0.54.
Taken in the same sequence, the figures for `CN(C)CCC=C1c2ccccc2CCc2ccccc21` [AMITRIPTYLINE] were 114 µmol/kg, 5400 nM, 61 nM, 1.9 and 0.19.
On to `CNCCC=C1c2ccccc2CCc2ccccc21` [NORTRIPTYLINE], for which the ED50 with Mus musculus [1] amounted to 67 µmol/kg. Also, the 50% inhibitory concentration (IC50) in the assay listed under Mus musculus [2] is 500 nM; in the assay listed under Rattus norvegicus, 7 nM. Further, the Ratio amounted to 0.075 in assay [3] and 0.0035 in assay [4].
Compound `CNC/C=C(\c1ccc(Br)cc1)c1cccnc1` [NORZIMELIDINE] came in with an ED50 in the assay on Mus musculus [1] of 25 µmol/kg. For the same compound, the IC50 in the assay listed under Rattus norvegicus came out at 4.6 nM. Further, in assay [4], the Ratio was 0.058.
Turning to `CNC/C=C(/c1ccc(Br)cc1)c1cccnc1` [NOMELIDINE], the 50% effective dose (ED50) in the assay with Mus musculus [1] is greater than 102 µmol/kg. The same compound came in with a 50% inhibitory concentration (IC50) in the assay filed under Rattus norvegicus of 240 nM. Further, in assay [4], the Ratio came to 6.3.
Compound `CN(C)CC/C=C(/c1ccc(Br)cc1)c1cccnc1` returned an ED50 in the assay on Mus musculus [1] greater than 95 µmol/kg. For the same compound, the IC50 was greater than 24000 nM in the assay filed under Mus musculus [2] and 22500 nM in the assay listed under Rattus norvegicus. In addition, the Ratio was greater than 27 in assay [3] and 45 in assay [4].
For `CN(C)C/C=C(\c1ccc(Br)cc1)c1cccnc1`, in the assay on Mus musculus [1], the ED50 came to 25 µmol/kg. The compound also displayed an IC50 in the assay filed under Rattus norvegicus of 150 nM. In assay [4], the Ratio is 0.68.

For orientation: ED50 means the midpoint of the dose-response relation. Read a low ED50 as an effect at a small dose. The term IC50 denotes the concentration needed to halve the response being measured. A lower IC50 goes with greater potency.

For the origin of these results see ChEMBL document CHEMBL1124236, “Homoallylic amines related to zimeldine. A comparative study on neuronal serotonin and norepinephrine reuptake based on conformational analysis” (J Med Chem, 1988).
